Source: ChEMBL document CHEMBL3352402, “Pharmacological evaluation and docking studies of α,β-unsaturated carbonyl based synthetic compounds as inhibitors of secretory phospholipase A₂, cyclooxygenases, lipoxygenase and proinflammatory cytokines” (Bioorg Med Chem, 2014)
Activity calls are given as the source filed them. The calls are words filed in the database; no cut-off is given here.

Legend:
[1] = Inhibition of sPLA2-V (unknown origin) using substrate 1,2-bis(heptanoylthio)-glycerophosphocholine by Ellman's method based photometric assay; parameters: species or system Homo sapiens
[2] = biological target: T1, Prostaglandin G/H synthase 2 (Homo sapiens, UniProt P35354); assay: Inhibition of human recombinant COX2 using arachidonic acid substrate assessed as PGE2 production ELISA method after 2 mins
T1 sequence (P35354 whole entry): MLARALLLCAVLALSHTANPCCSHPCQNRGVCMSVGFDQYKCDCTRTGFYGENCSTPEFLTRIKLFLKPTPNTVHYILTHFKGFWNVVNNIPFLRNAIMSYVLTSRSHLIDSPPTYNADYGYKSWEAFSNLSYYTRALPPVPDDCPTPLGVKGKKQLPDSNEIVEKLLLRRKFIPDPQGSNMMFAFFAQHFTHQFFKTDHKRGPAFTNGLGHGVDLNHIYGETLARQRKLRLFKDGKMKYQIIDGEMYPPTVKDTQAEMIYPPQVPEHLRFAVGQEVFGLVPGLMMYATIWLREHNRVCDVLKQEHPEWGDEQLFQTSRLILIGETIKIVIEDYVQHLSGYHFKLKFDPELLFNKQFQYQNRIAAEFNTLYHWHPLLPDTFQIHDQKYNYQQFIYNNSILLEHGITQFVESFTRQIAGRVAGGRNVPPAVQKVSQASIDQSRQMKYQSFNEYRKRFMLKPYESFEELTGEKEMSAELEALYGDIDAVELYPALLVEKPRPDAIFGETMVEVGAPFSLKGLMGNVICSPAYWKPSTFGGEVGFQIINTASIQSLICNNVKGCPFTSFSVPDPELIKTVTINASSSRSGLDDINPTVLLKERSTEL

RAW264.7 [3] = assay: Immunostimulatory activity in mouse RAW264.7 cells assessed as stimulation of IL6 release at 10 uM per-treated with compound for 2 hrs before LPS challenge for 22 hrs by ELISA method; format: functional, cell-based
How it was run: (§1)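 RAW 264.7 macrophages grown in DMEM with 10% heat-inactivated FBS and 1% Pen Strep, 37°C, 5% CO2. Pretreated 2 h with compound (10 µM) or vehicle, then LPS (0.5 µg/ml, in PBS) 22 h. Medium was centrifuged and cytokine measured by mouse ELISA. Levels were normalized to total protein of the cell pellet and expressed as percent of LPS control. Triplicates, mean ± SEM.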

[4] = biological target: T2, Prostaglandin G/H synthase 1 (Ovis aries, UniProt P05979); assay: Inhibition of ovine COX1 using arachidonic acid substrate assessed as PGE2 production ELISA method after 2 mins
T2 sequence (P05979 whole entry): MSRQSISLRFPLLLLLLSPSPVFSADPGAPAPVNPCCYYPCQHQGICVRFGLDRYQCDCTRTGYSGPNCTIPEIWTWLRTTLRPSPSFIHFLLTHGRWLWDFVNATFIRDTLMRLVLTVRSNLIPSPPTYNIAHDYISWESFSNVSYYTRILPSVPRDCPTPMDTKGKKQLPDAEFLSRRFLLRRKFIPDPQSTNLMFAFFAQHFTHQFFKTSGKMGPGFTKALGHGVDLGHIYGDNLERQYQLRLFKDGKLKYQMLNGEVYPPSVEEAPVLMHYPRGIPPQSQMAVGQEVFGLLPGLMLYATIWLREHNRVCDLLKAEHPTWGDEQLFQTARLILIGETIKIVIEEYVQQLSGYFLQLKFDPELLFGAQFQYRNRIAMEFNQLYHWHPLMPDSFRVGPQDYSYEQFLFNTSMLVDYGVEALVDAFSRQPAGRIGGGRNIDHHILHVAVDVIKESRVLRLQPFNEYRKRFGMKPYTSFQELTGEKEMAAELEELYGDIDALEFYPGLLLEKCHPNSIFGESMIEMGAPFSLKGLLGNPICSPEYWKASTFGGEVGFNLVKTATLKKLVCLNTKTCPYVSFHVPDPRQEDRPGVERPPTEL

Lipoxygenase = Lipoxygenase (Glycine max, UniProt Q39829); assay: Inhibition of soybean lipoxygenase after 5 mins by colorimetric assay
How it was run: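 Purified soybean lipoxygenase resuspended in 0.1 M Tris-HCl, pH 7. Enzyme plus test sample was started with substrate (dissolved in KOH, diluted to 1 mM) at room temperature for 5 min. Chromogen was added for 5 min to stop the reaction, then absorbance read at 490 nm. Activity is relative to enzyme plus substrate alone.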

RAW264.7 [5] = assay: Inhibition of IL6 release in mouse RAW264.7 cells at 10 uM per-treated with compound for 2 hrs before LPS challenge for 22 hrs by ELISA method; format: functional; how it was run: as §1
RAW264.7 [6] = assay: Inhibition of TNFalpha expression in mouse RAW264.7 cells at 10 uM per-treated with compound for 2 hrs before LPS challenge for 22 hrs by ELISA method; format: functional
[7] = biological target: Lipoxygenase (Glycine max) (UniProt Q39829); assay: Inhibition of soybean lipoxygenase at 40 ug/mL after 5 mins by colorimetric assay
RAW264.7 [8] = assay: Immunostimulatory activity in mouse RAW264.7 cells assessed as stimulation of TNFalpha expression at 10 uM per-treated with compound for 2 hrs before LPS challenge for 22 hrs by ELISA method; format: functional, cell-based; how it was run: as §1

Row | SMILES | IC50 [1] [µM] | IC50 [2] [µM] | IC50 [4] [µM] | IC50 (Lipoxygenase) [µM] | inhibition [7] [%] | Activity (RAW264.7 [3]) | inhibition at 10 µM (RAW264.7 [5]) [%] | inhibition at 10 µM (RAW264.7 [6]) [%] | Activity (RAW264.7 [8])
1 | CN(C)c1ccc(/C=C2\CC/C(=C\c3ccc(N(C)C)cc3[N+](=O)[O-])C2=O)c([N+](=O)[O-])c1 | 38.4 | > 100 |  |  |  |  |  |  | 
2 | CN(C)c1ccc(/C=C2\CN(Cc3ccccc3)C/C(=C\c3ccc(N(C)C)cc3[N+](=O)[O-])C2=O)c([N+](=O)[O-])c1 | 15.2 | 19.2 | 14.6 | 211 |  |  |  |  | 
3 | CN(C)c1ccc(/C=C2\COC/C(=C\c3ccc(N(C)C)cc3[N+](=O)[O-])C2=O)c([N+](=O)[O-])c1 | 7.79 | 18.6 | 0.72 | 44.7 |  |  | 76 | 73 | 
4 | CN(C)c1ccc(/C=C2\CNC/C(=C\c3ccc(N(C)C)cc3[N+](=O)[O-])C2=O)c([N+](=O)[O-])c1 | 4.19 | 7.88 | 0.67 | 39.5 |  |  | 76 | 73 | 
5 | CN(C)c1ccc(/C=C2\CCc3ccccc3C2=O)c([N+](=O)[O-])c1 | 37.6 | 28 | 21.5 |  |  | Active |  |  | 
6 | CCOC(OCC)c1ccc(/C=C/C(=O)/C=C/c2ccc(C(OCC)OCC)cc2)cc1 | 19.2 | 31.5 | 3.22 | 210 |  |  | 76 |  | 
7 | CN(C)c1ccc(/C=C/C(=O)/C=C/c2ccc(N(C)C)cc2[N+](=O)[O-])c([N+](=O)[O-])c1 | 18.2 | 15 | 3.96 | 103 |  |  | 76 |  | 
8 | CN(C)c1ccc(/C=C2\Cc3ccccc3C2=O)c([N+](=O)[O-])c1 | 28 | 14.8 | 9.91 |  |  |  |  |  | 
9 | CC(Cc1ccc(O)c(O)c1)C(C)Cc1ccc(O)c(O)c1 (stereo not given) [NORDIHYDROGUAIARETIC ACID] |  |  |  | 9.23 |  |  |  |  | 
10 | C[C@@H]1C[C@H]2[C@@H]3CCC4=CC(=O)C=C[C@]4(C)[C@@]3(F)[C@@H](O)C[C@]2(C)[C@@]1(O)C(=O)CO [DEXAMETHASONE] | 0.61 |  |  |  |  |  |  |  | 
11 | CN(C)c1ccc(/C=C2/CCC/C(=C\c3ccc(N(C)C)cc3[N+](=O)[O-])C2=O)c([N+](=O)[O-])c1 | 11.2 | > 100 | 0.42 | 29.3 |  |  |  |  | 
12 | CN1C/C(=C\c2ccc(N(C)C)cc2[N+](=O)[O-])C(=O)/C(=C/c2ccc(N(C)C)cc2[N+](=O)[O-])C1 | 2.19 | 9.12 | 1.22 | 38.3 |  |  | 91 | 91 | 
13 | CCOC(OCC)c1ccc(/C=C2\Cc3ccccc3C2=O)cc1 | 37.3 | 19.3 | 2.22 |  |  |  |  |  | 
14 | CN(C)c1ccc(/C=C/C(=O)C2CCc3ccccc3C2=O)c([N+](=O)[O-])c1 (stereo not given) | 22.2 | 37.7 | 29.3 | 157 |  |  |  |  | 
15 | CCOC(OCC)c1ccc(/C=C2\COC/C(=C\c3ccc(C(OCC)OCC)cc3)C2=O)cc1 | 8.76 | 11.2 |  | 91 |  |  |  | 73 | 
16 | CCOC(OCC)c1ccc(/C=C2\CCc3ccccc3C2=O)cc1 | 58.2 | > 100 |  |  |  |  |  |  | Active

Now from value to compound, other results behind:

Row | IC50 [1] [µM] | IC50 [2] [µM] | IC50 [4] [µM] | IC50 (Lipoxygenase) [µM] | inhibition [7] [%] | SMILES | Activity (RAW264.7 [3]) | inhibition at 10 µM (RAW264.7 [5]) [%] | inhibition at 10 µM (RAW264.7 [6]) [%] | Activity (RAW264.7 [8])
17 | 44.1 | 61.2 |  |  |  | O=C(/C=C/c1ccc(N2CCCC2)cc1)C1CCc2ccccc2C1=O (stereo not given) | Active |  |  | 
18 | 29.3 | 69.8 | 49.3 |  |  | O=C(/C=C/c1ccc(N2CCCC2)cc1)/C=C/c1ccc(N2CCCC2)cc1 |  |  |  | 
19 | 54.2 | > 100 | 33.5 |  |  | O=C1/C(=C/c2ccc(N3CCCC3)cc2)CCc2ccccc21 |  |  |  | 
20 | 11.2 | > 100 | 69.2 |  |  | CN1C/C(=C\c2ccc(N3CCCC3)cc2)C(=O)/C(=C/c2ccc(N3CCCC3)cc2)C1 |  |  |  | 
21 | 28.3 | 54.3 | 33.5 |  |  | O=C1/C(=C/c2ccc(N3CCCC3)cc2)CCC/C1=C\c1ccc(N2CCCC2)cc1 |  |  |  | 
22 | 15.2 | > 100 | 39.4 |  |  | O=C1/C(=C/c2ccc(N3CCCC3)cc2)COC/C1=C\c1ccc(N2CCCC2)cc1 |  |  |  | 
23 | 4.21 | 38.2 |  | 65.6 | 67.6 | CCOC(OCC)c1ccc(/C=C2\CN(C)C/C(=C\c3ccc(C(OCC)OCC)cc3)C2=O)cc1 |  | 76 | 73 | 
24 | 12.1 | > 100 |  |  |  | O=C1/C(=C/c2ccc(N3CCCC3)cc2)CNC/C1=C\c1ccc(N2CCCC2)cc1 |  |  |  | 
25 | 55.7 | 46.2 | 37.8 |  |  | O=C1/C(=C/c2ccc(N3CCCC3)cc2)CC/C1=C\c1ccc(N2CCCC2)cc1 |  |  |  | Active
26 | 17.8 | > 100 | 3.17 |  |  | CCOC(OCC)c1ccc(/C=C2\CN(Cc3ccccc3)C/C(=C\c3ccc(C(OCC)OCC)cc3)C2=O)cc1 |  |  |  | 
27 | 19.2 | 57.2 | 51.3 |  |  | O=C1/C(=C/c2ccc(N3CCCC3)cc2)CN(Cc2ccccc2)C/C1=C\c1ccc(N2CCCC2)cc1 |  |  |  | 
28 | 12.6 | 17.4 |  | 83.1 |  | CCOC(OCC)c1ccc(/C=C2\CCC/C(=C\c3ccc(C(OCC)OCC)cc3)C2=O)cc1 |  |  |  | 
29 | 7.14 | 27.7 |  | 88.4 |  | CCOC(OCC)c1ccc(/C=C2\CNC/C(=C\c3ccc(C(OCC)OCC)cc3)C2=O)cc1 |  | 91 | 91 | 
30 |  | 14.8 |  |  |  | CCOC(OCC)c1ccc(/C=C2\CC/C(=C\c3ccc(C(OCC)OCC)cc3)C2=O)cc1 |  |  |  | 
31 | 67.3 | 54.6 |  |  |  | O=C1/C(=C/c2ccc(N3CCCC3)cc2)Cc2ccccc21 | Active |  |  | Active
